Results reported in ChEMBL document CHEMBL4033790, “Design and Synthesis of Novel Deuterated Ligands Functionally Selective for the γ-Aminobutyric Acid Type A Receptor (GABAAR) α6 Subtype with Improved Metabolic Stability and Enhanced Bioavailability” (J Med Chem, 2018).
Values after ≈ are worked out from the molar mass of the structure shown. Active and inactive are the calls of the source. No cut-off for these calls is given here.

Columns and labels:
[1] = target: 5-hydroxytryptamine receptor 2B (Homo sapiens) (UniProt P41595); experiment: Displacement of [3H]-LSD from human recombinant 5HT2B receptor expressed in HEK293 cells at 10 uM after 60 to 90 mins by scintillation counting; assay type: cell-based; details: tested as the 2H-labelled form
Sequence of 5-hydroxytryptamine receptor 2B (Homo sapiens) (P41595 whole entry): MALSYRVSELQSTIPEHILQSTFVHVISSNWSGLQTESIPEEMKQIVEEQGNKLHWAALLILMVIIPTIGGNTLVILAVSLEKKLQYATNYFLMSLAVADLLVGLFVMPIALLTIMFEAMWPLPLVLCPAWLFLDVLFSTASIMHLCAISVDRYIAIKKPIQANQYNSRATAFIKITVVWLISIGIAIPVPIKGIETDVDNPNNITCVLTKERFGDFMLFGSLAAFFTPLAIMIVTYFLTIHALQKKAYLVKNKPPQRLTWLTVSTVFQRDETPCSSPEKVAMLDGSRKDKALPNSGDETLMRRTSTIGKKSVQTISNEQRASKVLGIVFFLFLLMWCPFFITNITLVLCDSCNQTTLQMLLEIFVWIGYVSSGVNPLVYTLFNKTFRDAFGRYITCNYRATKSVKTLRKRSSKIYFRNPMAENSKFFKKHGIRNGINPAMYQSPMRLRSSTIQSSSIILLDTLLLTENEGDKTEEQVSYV

[2] = target: GABA-A receptor; alpha-5/beta-3/gamma-2 (Homo sapiens) (UniProt P18507+P28472+P31644); experiment: Positive allosteric modulation of GABA-A receptor alpha5beta3gamma2 (unknown origin) expressed in Xenopus laevis oocytes assessed as potentiation of EC3 GABA induced currents up to 1 uM at -60 mV holding potential by electrophysiological method relative to GABA; assay type: cell-based
In short: (§1)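 Stage 5–6 defolliculated Xenopus oocytes were injected with 2.5 ng total mRNA per oocyte: α1, α2, α3 or α5 with β3 and γ2 at 1:1:5, and α4 or α6 with β3 and γ2 at 3:1:5. Oocytes were kept ≥36 h at 18 °C in NDE medium before recording. Compounds were co-applied with GABA titrated to EC3-5 for each oocyte. Curves were fitted with the Hill equation; mean ± SEM from ≥3 oocytes across two batches.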

[3] = target: GABA-A receptor; alpha-3/beta-3/gamma-2 (Homo sapiens) (UniProt P18507+P28472+P34903); experiment: Positive allosteric modulation of GABA-A receptor alpha3beta3gamma2 (unknown origin) expressed in Xenopus laevis oocytes assessed as potentiation of EC3 GABA induced currents up to 1 uM at -60 mV holding potential by electrophysiological method relative to GABA; assay type: cell-based; in short: as §1
[4] = target: GABA-A receptor; alpha-6/beta-3/gamma-2 (Homo sapiens) (UniProt P18507+P28472+Q16445); experiment: Positive allosteric modulation of GABA-A receptor alpha6beta3gamma2 (unknown origin) expressed in Xenopus laevis oocytes assessed as potentiation of EC3 GABA induced currents at 30 uM at -60 mV holding potential by electrophysiological method relative to GABA; assay type: cell-based; in short: as §1
[5] = Solubility of the compound in 0.01M HCl at pH 2 after 2 hrs by LC-MS analysis; assay type: physicochemical; details: buffer, pH 2, 2 h
In short: (§2)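 10 mg compound dissolved in 2 mL DMAC; 10 μL of this added to 2 mL DI water (pH 7, sonicated) or 2 mL 0.01 M aq HCl (pH 2), held 2 h at 37 °C. Filtered through 0.45 micron filter, then quantified by LC-MS in SIM mode against calibration curves of standards in DMAC (n = 5); n=3.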

[6] = target: GABA A receptor alpha-4/beta-3/gamma-2 (Homo sapiens) (UniProt P18507+P28472+P48169); experiment: Positive allosteric modulation of GABA-A receptor alpha4beta3gamma2 (unknown origin) expressed in Xenopus laevis oocytes assessed as potentiation of EC3 GABA induced currents up to 1 uM at -60 mV holding potential by electrophysiological method relative to GABA; assay type: cell-based; in short: as §1
[7] = target: GABA-A receptor; alpha-2/beta-3/gamma-2 (Homo sapiens) (UniProt P18507+P28472+P47869); experiment: Positive allosteric modulation of GABA-A receptor alpha2beta3gamma2 (unknown origin) expressed in Xenopus laevis oocytes assessed as potentiation of EC3 GABA induced currents up to 1 uM at -60 mV holding potential by electrophysiological method relative to GABA; assay type: cell-based; in short: as §1
[8] = target: 5-hydroxytryptamine receptor 7 (Homo sapiens) (UniProt P34969); experiment: Displacement of [3H]-LSD from human recombinant 5HT7 receptor expressed in HEK293 cells at 10 uM after 60 to 90 mins by scintillation counting; assay type: cell-based; details: tested as the 2H-labelled form
Sequence of 5-hydroxytryptamine receptor 7 (Homo sapiens) (P34969 whole entry): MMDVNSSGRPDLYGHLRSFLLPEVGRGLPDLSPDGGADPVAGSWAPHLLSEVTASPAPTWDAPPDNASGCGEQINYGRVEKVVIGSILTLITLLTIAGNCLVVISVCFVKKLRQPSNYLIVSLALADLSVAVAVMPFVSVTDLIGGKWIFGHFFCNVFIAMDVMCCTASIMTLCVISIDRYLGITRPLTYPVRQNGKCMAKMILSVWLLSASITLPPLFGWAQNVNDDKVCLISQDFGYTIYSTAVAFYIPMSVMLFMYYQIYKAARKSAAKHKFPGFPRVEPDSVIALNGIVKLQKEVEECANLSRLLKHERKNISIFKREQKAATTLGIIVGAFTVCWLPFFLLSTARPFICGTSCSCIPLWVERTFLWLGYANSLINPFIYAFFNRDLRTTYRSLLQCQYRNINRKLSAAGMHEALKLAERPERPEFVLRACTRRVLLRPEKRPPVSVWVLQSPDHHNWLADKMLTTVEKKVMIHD

[9] = Metabolic stability in mouse liver microsomes assessed as parent compound remaining at 10 uM after 60 mins by LC-MS analysis; assay type: ADME, microsome; details: read-out: Stability
In short: (§3)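 The 60 min samples of the microsomal incubation (10 μM compound, human or mouse liver microsomes at 0.5 mg/mL, NADPH regenerating system, 37 °C) were analysed by LC-MS. Detection used SIM mode with dual ESI/APCI ionization, calibrated to the retention times and masses of the parent and its O-demethylated metabolites. Peak intensities were measured.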

[10] = Metabolic stability in human liver microsomes assessed as parent compound remaining at 10 uM after 60 mins by LC-MS analysis; assay type: ADME, microsome; details: read-out: Stability; in short: as §3
[11] = target: GABA-A receptor; alpha-1/beta-3/gamma-2 (Homo sapiens) (UniProt P14867+P18507+P28472); experiment: Positive allosteric modulation of GABA-A receptor alpha1beta3gamma2 (unknown origin) expressed in Xenopus laevis oocytes assessed as potentiation of EC3 GABA induced currents up to 1 uM at -60 mV holding potential by electrophysiological method relative to GABA; assay type: cell-based; in short: as §1
[12] = species: Rattus norvegicus; experiment: Displacement of [3H]-flunitrazepam from rat brain GABA-A receptor benzodiazepine site […] at 10 uM after 60 to 90 mins by scintillation counting; details: tested as the 2H-labelled form
[13] = target: Voltage-gated inwardly rectifying potassium channel KCNH2 (Homo sapiens, UniProt Q12809); experiment: Displacement of [3H]-dofetilide from human ERG expressed in HEK cell membranes at >10 uM after 60 to 90 mins by scintillation counting
Sequence of Voltage-gated inwardly rectifying potassium channel KCNH2 (Q12809 whole entry): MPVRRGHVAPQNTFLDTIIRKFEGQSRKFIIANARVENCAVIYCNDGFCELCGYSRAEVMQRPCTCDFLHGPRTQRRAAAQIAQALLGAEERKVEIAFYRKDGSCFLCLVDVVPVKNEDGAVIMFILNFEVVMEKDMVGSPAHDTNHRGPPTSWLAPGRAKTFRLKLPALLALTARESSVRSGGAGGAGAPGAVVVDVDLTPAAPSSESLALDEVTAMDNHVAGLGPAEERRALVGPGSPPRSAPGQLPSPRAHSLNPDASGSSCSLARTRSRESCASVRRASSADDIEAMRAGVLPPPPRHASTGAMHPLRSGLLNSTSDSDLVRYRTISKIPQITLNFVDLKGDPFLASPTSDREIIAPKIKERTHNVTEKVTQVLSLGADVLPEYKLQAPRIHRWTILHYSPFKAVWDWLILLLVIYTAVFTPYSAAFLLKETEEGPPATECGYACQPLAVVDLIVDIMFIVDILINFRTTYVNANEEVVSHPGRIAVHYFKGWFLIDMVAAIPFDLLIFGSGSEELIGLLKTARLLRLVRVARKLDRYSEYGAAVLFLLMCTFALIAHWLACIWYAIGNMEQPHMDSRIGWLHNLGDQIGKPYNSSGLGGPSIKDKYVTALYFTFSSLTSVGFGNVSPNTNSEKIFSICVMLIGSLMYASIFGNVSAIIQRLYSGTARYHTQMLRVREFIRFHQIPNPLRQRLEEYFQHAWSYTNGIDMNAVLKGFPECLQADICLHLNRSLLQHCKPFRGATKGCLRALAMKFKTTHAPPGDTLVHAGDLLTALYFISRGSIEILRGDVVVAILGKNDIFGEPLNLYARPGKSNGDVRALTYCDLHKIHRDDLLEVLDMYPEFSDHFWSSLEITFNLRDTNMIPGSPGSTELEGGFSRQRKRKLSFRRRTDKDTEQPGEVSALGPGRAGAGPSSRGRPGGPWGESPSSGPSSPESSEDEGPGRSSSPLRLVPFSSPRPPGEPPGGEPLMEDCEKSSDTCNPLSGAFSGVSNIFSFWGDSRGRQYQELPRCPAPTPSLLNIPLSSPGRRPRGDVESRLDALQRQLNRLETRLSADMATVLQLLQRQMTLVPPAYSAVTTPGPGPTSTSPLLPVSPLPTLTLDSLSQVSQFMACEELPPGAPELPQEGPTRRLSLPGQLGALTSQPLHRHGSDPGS

[14] = Aqueous solubility of the compound in DI water at pH 7 after 2 hrs by LC-MS analysis; assay type: physicochemical; details: buffer, pH 7, 2 h; in short: as §2
[15] = test system: Mus musculus; experiment: Neurotoxicity in Swiss Webster mouse assessed as induction of motor impairment at 40 mg/kg administered via oral gavage measured after 10 to 60 mins by rotarod method; assay type: toxicity, organism-based; details: in vivo
In short: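 Female mice were given a single oral gavage dose of 40 mg/kg, either in 50% PBS/40% propylene glycol/10% DMSO or, for poorly soluble compounds, in 2% polyethylene glycol plus 2.5% hydroxymethyl cellulose. Rotarod performance was tested 10, 30 and 60 min after dosing, with diazepam 5 mg/kg as positive control.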

[16] = target: T1, 5-hydroxytryptamine receptor 2C (Homo sapiens) (UniProt P28335); experiment: Displacement of [3H]-mesulergine from human recombinant 5HT2C receptor expressed in HEK293T cells at 10 uM after 60 to 90 mins by scintillation counting; assay type: cell-based; details: HEK-293T, tested as the 2H-labelled form
T1 sequence (whole entry): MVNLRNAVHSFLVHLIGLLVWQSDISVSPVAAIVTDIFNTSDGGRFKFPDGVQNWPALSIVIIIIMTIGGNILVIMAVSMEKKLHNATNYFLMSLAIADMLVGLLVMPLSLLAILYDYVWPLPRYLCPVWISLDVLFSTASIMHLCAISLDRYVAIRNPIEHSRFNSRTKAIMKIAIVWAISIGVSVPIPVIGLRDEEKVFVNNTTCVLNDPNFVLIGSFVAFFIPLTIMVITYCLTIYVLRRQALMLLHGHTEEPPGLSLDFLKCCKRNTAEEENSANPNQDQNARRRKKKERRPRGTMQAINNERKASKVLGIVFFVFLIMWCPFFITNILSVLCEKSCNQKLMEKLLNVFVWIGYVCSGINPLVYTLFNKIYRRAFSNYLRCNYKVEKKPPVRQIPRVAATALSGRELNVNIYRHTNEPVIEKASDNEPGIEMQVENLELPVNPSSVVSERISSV

[17] = test system: Liver; experiment: Half life in human liver microsomes at 10 uM by LC-MS/MS analysis; assay type: ADME, microsome
In short: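 Compound at 10 μM final was preincubated 5 min at 37 °C with NADPH regenerating system in phosphate buffer, pH 7.4. Human or mouse liver microsomes (0.5 mg/mL protein) were added to start the reaction. Samples were taken at 0 (no microsomes) and 10–60 min and measured by LC-MS/MS against an internal standard. Half-life = 0.693/k, with k the slope of ln peak-area ratio versus time. Three experiments, each in duplicate.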

[18] = target: Mu-type opioid receptor (Homo sapiens) (UniProt P35372); experiment: Displacement of [3H]-DAMGO from human recombinant MOR expressed in HEK293 cells at 10 uM after 60 to 90 mins by scintillation counting; assay type: cell-based; details: tested as the 2H-labelled form
Sequence of Mu-type opioid receptor (Homo sapiens) (P35372 whole entry): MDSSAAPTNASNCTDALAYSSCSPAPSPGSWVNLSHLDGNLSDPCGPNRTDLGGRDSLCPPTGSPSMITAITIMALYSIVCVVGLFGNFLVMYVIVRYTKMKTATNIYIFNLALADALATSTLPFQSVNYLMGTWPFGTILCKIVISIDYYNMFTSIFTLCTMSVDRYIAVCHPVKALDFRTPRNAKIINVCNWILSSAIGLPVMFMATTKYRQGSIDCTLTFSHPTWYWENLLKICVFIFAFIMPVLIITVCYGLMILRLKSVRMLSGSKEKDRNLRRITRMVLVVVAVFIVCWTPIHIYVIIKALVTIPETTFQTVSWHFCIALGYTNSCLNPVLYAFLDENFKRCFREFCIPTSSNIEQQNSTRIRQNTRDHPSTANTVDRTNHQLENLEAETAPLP

[19] = Drug level in mouse liver microsomes treated with 7-Methoxy-d3-2-(6-methoxypyridin-3-yl)-2,5-dihydro-3Hpyrazolo[4,3-c]quinolin-3-one after 60 mins by LC-MS analysis; assay type: ADME; details: 1 h
[20] = Drug level in human liver microsomes treated with 7-Methoxy-d3-2-(6-methoxypyridin-3-yl)-2,5-dihydro-3Hpyrazolo[4,3-c]quinolin-3-one after 60 mins by LC-MS analysis; assay type: ADME; details: 1 h
[21] = Drug level in human liver microsomes treated with 7-Methoxy-d3-2-(4-methoxyphenyl)-2,5-dihydro-3H-pyrazolo-[4,3-c]quinolin-3-one after 60 mins by LC-MS analysis; assay type: ADME; details: 1 h
[22] = Drug level in mouse liver microsomes treated with 7-Methoxy-d3-2-(4-methoxyphenyl)-2,5-dihydro-3H-pyrazolo-[4,3-c]quinolin-3-one after 60 mins by LC-MS analysis; assay type: ADME; details: 1 h
[23] = Drug level in mouse liver microsomes treated with 7-Methoxy-2-(6-methoxy-d3-pyridin-3-yl)-2,5-dihydro-3Hpyrazolo[4,3-c]quinolin-3-one after 60 mins by LC-MS analysis; assay type: ADME; details: 1 h
[24] = Drug level in human liver microsomes treated with 7-Methoxy-2-(6-methoxy-d3-pyridin-3-yl)-2,5-dihydro-3Hpyrazolo[4,3-c]quinolin-3-one after 60 mins by LC-MS analysis; assay type: ADME; details: 1 h
[25] = Drug level in human liver microsomes treated with 7-Methoxy-2-(4-methoxy-d3-phenyl)-2,5-dihydro-3H-pyrazolo-[4,3-c]quinolin-3-one after 60 mins by LC-MS analysis; assay type: ADME; details: 1 h
[26] = Drug level in mouse liver microsomes treated with 7-Methoxy-2-(4-methoxy-d3-phenyl)-2,5-dihydro-3H-pyrazolo-[4,3-c]quinolin-3-one after 60 mins by LC-MS analysis; assay type: ADME; details: 1 h

COc1ccc(-n2nc3c4ccc(Br)cc4[nH]cc-3c2=O)cc1
inhibition [1]: Active
Activity [2]: < 0%
Activity [3]: < 0%
Activity [4]: 900%
Activity ([4]; tested as the 2H-labelled form): inactive
solubility [5]: 3.3 µM (≈ 1.22 µg/mL)
Activity [6]: < 0%
Activity [7]: < 0%
inhibition [8]: Active
remaining at 1 h, 10 µM [9]: 69%
remaining at 1 h, 10 µM [10]: 66.9%
Activity [11]: < 0%
inhibition [12]: Active
inhibition (INH) [13]: Not Active
solubility [14]: 8.3 µM (≈ 3.07 µg/mL)
Activity [15]: Non-Toxic
inhibition [16]: Active
t1/2 [17]: 1.7 h
inhibition [18]: Active

COc1cccc(-n2nc3c4cc(Cl)ccc4[nH]cc-3c2=O)c1
Activity [2]: < 0%
Activity [3]: < 0%
Activity [4]: 400%
Activity ([4]; tested as the 2H-labelled form): inactive
solubility [5]: 2.6 µM (≈ 0.847 µg/mL)
Activity [6]: < 0%
Activity [7]: < 0%
remaining at 1 h, 10 µM [9]: 59.8%
remaining at 1 h, 10 µM [10]: 81.4%
Activity [11]: < 0%
inhibition [12]: Active
inhibition (INH) [13]: Not Active
solubility [14]: 6.8 µM (≈ 2.22 µg/mL)
Activity [15]: Non-Toxic
t1/2 [17]: 3.4 h

[2H]C([2H])([2H])Oc1ccc2c3nn(-c4ccc(O)nc4)c(=O)c-3c[nH]c2c1
Drug metabolism [19]: Metabolite_Detected
Drug metabolism [20]: Metabolite_Detected

COc1ccc(-n2nc3c4ccc(O)cc4[nH]cc-3c2=O)cc1
Drug metabolism [21]: Metabolite_Detected
Drug metabolism [22]: Metabolite_Detected

COc1ccc2c3nn(-c4ccc(O)nc4)c(=O)c-3c[nH]c2c1
Drug metabolism [23]: Metabolite_Detected
Drug metabolism [24]: Metabolite_Detected

O=c1c2c[nH]c3cc(O)ccc3c-2nn1-c1ccc(O)nc1
Drug metabolism [23]: Metabolite_Detected
Drug metabolism [19]: Metabolite_Detected
Drug metabolism [20]: Metabolite_Detected
Drug metabolism [24]: Metabolite_Detected

[2H]C([2H])([2H])Oc1ccc(-n2nc3c4ccc(O)cc4[nH]cc-3c2=O)cn1
Drug metabolism [23]: Metabolite_Detected
Drug metabolism [24]: Metabolite_Detected

COc1ccc(-n2nc3c4ccc(O)cc4[nH]cc-3c2=O)cn1
Drug metabolism [19]: Metabolite_Detected
Drug metabolism [20]: Metabolite_Detected

O=c1c2c[nH]c3cc(O)ccc3c-2nn1-c1ccc(O)cc1
Drug metabolism [25]: Metabolite_Detected
Drug metabolism [21]: Metabolite_Detected
Drug metabolism [22]: Metabolite_Detected
Drug metabolism [26]: Metabolite_Detected

[2H]C([2H])([2H])Oc1ccc2c3nn(-c4ccc(O)cc4)c(=O)c-3c[nH]c2c1
Drug metabolism [21]: Metabolite_Detected
Drug metabolism [22]: Metabolite_Detected

[2H]C([2H])([2H])Oc1ccc(-n2nc3c4ccc(O)cc4[nH]cc-3c2=O)cc1
Drug metabolism [25]: Metabolite_Detected
Drug metabolism [26]: Metabolite_Detected

COc1ccccc1-n1nc2c3ccc(Br)cc3[nH]cc-2c1=O
inhibition [1]: Active
inhibition [8]: Active
inhibition [12]: Active
inhibition [16]: Active
inhibition [18]: Active

COc1ccc2c3nn(-c4ccc(O)cc4)c(=O)c-3c[nH]c2c1
Drug metabolism [25]: Metabolite_Detected
Drug metabolism [26]: Metabolite_Detected
